pIC50: −log10 of the molar value.
Target: T1, Melanin-concentrating hormone receptor 1 (Homo sapiens, UniProt Q99705)
Test: Displacement of [125I]MCH from human MCHR1 expressed in CHO cells after 1 hr by scintillation counting
Assay type: cell-based
Details: not given
Outline: (§1)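 CHO cell membranes stably expressing human or rat MCHR1 incubated 1 h at room temperature with [125I]MCH(4−19) and compound at various concentrations. Filtration through GF/C glass filters, bound radioactivity counted by scintillation. IC50 from one experiment in duplicate.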

T1 sequence (Q99705 whole entry): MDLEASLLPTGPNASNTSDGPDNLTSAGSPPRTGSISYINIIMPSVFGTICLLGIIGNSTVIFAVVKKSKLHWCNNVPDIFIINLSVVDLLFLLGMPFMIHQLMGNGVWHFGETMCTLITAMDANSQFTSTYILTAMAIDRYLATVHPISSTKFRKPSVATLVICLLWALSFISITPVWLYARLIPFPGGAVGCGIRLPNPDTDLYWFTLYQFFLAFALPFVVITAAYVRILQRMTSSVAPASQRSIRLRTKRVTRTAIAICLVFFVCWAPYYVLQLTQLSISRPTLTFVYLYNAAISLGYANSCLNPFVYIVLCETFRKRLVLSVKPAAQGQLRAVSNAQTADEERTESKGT

| SMILES | pIC50 |
| --- | --- |
| Cc1cc2cc(CN3CCCC3)cnc2cc1NC(=O)c1ccc(-c2ccc(F)cc2)cc1 | 8.89 |
| O=C(Nc1ccc2cc(CN3CCCC3)cnc2c1)N1CCC(c2ccc(Cl)cc2)CC1 | 8.18 |
| O=C(Nc1ccc2nc(CN3CCCC3)ccc2c1)c1ccc(-c2ccc(F)cc2)cc1 | 8.57 |
| COc1ccc(-c2ccc(C(=O)Nc3ccc4cc(CN5CCCC5)cnc4c3)cc2)cc1 | 8.43 |
| Cc1c(NC(=O)c2ccc(-c3ccc(F)cc3)cc2)ccc2cc(CN3CCCC3)cnc12 | 9.27 |
| Cc1ccc(-c2ccc(C(=O)Nc3ccc4cc(CN5CCCC5)cnc4c3)cn2)cc1 | 7.74 |
| Cc1ccc(-c2ccc(C(=O)Nc3ccc4cc(CN5CCCC5)cnc4c3)cc2)cc1 | 8.66 |
| Cc1c(NC(=O)c2ccc(-c3ccccc3)cc2)ccc2cc(CN3CCCC3)cnc12 | 8.74 |

Target: T1, Melanin-concentrating hormone receptor 1
Test: Antagonist activity at human MCHR1 expressed in CHO cells assessed as inhibition of MCH-induced [3H]arachidonic acid release […] by liquid scintillation counting
Assay type: functional, cell-based
Details: in the assay text read “45 mins” for “16 hrs”
Outline: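 Human MCHR1-CHO cells seeded at 50 000/well, cultured 1 day, then loaded with [3H]arachidonic acid (0.2 μCi/well) for 16 h. Washed with DMEM containing 20 mM HEPES pH 7.4 and 0.2% BSA. Compound preincubated 30 min at 37 °C, MCH added, 45 min incubation, medium radioactivity by liquid scintillation.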

| SMILES | pIC50 |
| --- | --- |
| Cc1cc2cc(CN3CCCC3)cnc2cc1NC(=O)c1ccc(-c2ccc(F)cc2)cc1 | 8.00 |
| O=C(Nc1ccc2nc(CN3CCCC3)ccc2c1)c1ccc(-c2ccc(F)cc2)cc1 | 7.40 |
| Cc1c(NC(=O)c2ccc(-c3ccc(F)cc3)cc2)ccc2cc(CN3CCCC3)cnc12 | 8.55 |
| Cc1c(NC(=O)c2ccc(-c3ccccc3)cc2)ccc2cc(CN3CCCC3)cnc12 | 8.15 |

Target: T2, 5-hydroxytryptamine receptor 2C (Homo sapiens, UniProt P28335)
T2 sequence (P28335 whole entry): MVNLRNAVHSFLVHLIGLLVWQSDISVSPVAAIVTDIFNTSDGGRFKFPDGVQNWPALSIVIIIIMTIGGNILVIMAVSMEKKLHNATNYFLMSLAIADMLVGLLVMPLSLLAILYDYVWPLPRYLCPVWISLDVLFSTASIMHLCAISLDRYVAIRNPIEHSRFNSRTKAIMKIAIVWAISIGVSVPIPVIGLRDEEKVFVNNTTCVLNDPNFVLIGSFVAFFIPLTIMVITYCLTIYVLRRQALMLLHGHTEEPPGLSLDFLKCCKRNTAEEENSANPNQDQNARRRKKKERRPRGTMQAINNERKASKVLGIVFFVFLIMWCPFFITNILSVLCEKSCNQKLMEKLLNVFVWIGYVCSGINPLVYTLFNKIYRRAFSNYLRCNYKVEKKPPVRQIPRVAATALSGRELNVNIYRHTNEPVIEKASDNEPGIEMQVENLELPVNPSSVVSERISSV
Test: Displacement of [3H]mesulergine from human 5HT2C receptor expressed in CHO cells after 1 hr by scintillation counting
Assay type: cell-based
Details: not given
Outline: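 Membranes from CHO cells stably expressing human 5-HT2c incubated 1 h at room temperature with [3H]mesulergine and compound at various concentrations. Terminated by GF/C filtration, filter radioactivity counted by scintillation. IC50 from one experiment in duplicate.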

| SMILES | pIC50 |
| --- | --- |
| Cc1cc2cc(CN3CCCC3)cnc2cc1NC(=O)c1ccc(-c2ccc(F)cc2)cc1 | 8.13 |
| O=C(Nc1ccc2cc(CN3CCCC3)cnc2c1)N1CCC(c2ccc(Cl)cc2)CC1 | 7.26 |
| O=C(Nc1ccc2nc(CN3CCCC3)ccc2c1)c1ccc(-c2ccc(F)cc2)cc1 | 7.44 |
| COc1ccc(-c2ccc(C(=O)Nc3ccc4cc(CN5CCCC5)cnc4c3)cc2)cc1 | < 6.00 |
| Cc1c(NC(=O)c2ccc(-c3ccc(F)cc3)cc2)ccc2cc(CN3CCCC3)cnc12 | < 6.00 |
| Cc1ccc(-c2ccc(C(=O)Nc3ccc4cc(CN5CCCC5)cnc4c3)cn2)cc1 | 6.24 |
| Cc1ccc(-c2ccc(C(=O)Nc3ccc4cc(CN5CCCC5)cnc4c3)cc2)cc1 | 6.18 |
| Cc1c(NC(=O)c2ccc(-c3ccccc3)cc2)ccc2cc(CN3CCCC3)cnc12 | 6.12 |

Test system: not listed separately
Test: Bioavailability in Fischer 344 rat
Assay type: ADME, organism-based
Details: in vivo

| SMILES | bioavailability [%] |
| --- | --- |
| Cc1c(NC(=O)c2ccc(-c3ccc(F)cc3)cc2)ccc2cc(CN3CCCC3)cnc12 | 39 |

Test system: not listed separately
Test: Total clearance in Fischer 344 rat at 0.3 mg/kg, iv
Assay type: ADME, organism-based
Design: dose 0.3 mg/kg, route intravenous
Details: in vivo

| SMILES | clearance [mL/min/kg] |
| --- | --- |
| Cc1c(NC(=O)c2ccc(-c3ccc(F)cc3)cc2)ccc2cc(CN3CCCC3)cnc12 | 40 |

Test system: not listed separately
Test: Volume of distribution at the steady state in Fischer 344 rat at 0.3 mg/kg, iv
Assay type: ADME, organism-based
Design: dose 0.3 mg/kg, route intravenous
Details: in vivo, read-out: Vdss

| SMILES | Vd [L/kg] |
| --- | --- |
| Cc1c(NC(=O)c2ccc(-c3ccc(F)cc3)cc2)ccc2cc(CN3CCCC3)cnc12 | 20 |

Test system: not listed separately
Test: Half life in Fischer 344 rat at 0.3 mg/kg, iv
Assay type: ADME, organism-based
Design: dose 0.3 mg/kg, route intravenous
Details: in vivo

| SMILES | half-life [h] |
| --- | --- |
| Cc1c(NC(=O)c2ccc(-c3ccc(F)cc3)cc2)ccc2cc(CN3CCCC3)cnc12 | 7.7 |

Test system: not listed separately
Test: Cmax in Fischer 344 rat at 1 mg/kg, po
Assay type: ADME, organism-based
Design: dose 1 mg/kg, route oral
Details: in vivo

| SMILES | Cmax [ng/mL] |
| --- | --- |
| Cc1c(NC(=O)c2ccc(-c3ccc(F)cc3)cc2)ccc2cc(CN3CCCC3)cnc12 | 9 |

Test system: not listed separately
Test: Tmax in Fischer 344 rat at 1 mg/kg, po
Assay type: ADME, organism-based
Design: dose 1 mg/kg, route oral
Details: in vivo

| SMILES | Tmax [h] |
| --- | --- |
| Cc1c(NC(=O)c2ccc(-c3ccc(F)cc3)cc2)ccc2cc(CN3CCCC3)cnc12 | 4 |

Test system: not listed separately
Test: AUC in Fischer 344 rat at 1 mg/kg, po
Assay type: ADME, organism-based
Design: dose 1 mg/kg, route oral
Details: plasma

| SMILES | AUC [ng·h/mL] |
| --- | --- |
| Cc1c(NC(=O)c2ccc(-c3ccc(F)cc3)cc2)ccc2cc(CN3CCCC3)cnc12 | 160 |

Target: Melanin-concentrating hormone receptor 1 (Rattus norvegicus, UniProt P97639)
Test: Displacement of [125I]MCH from rat MCHR1 expressed in CHO cells after 1 hr by scintillation counting
Assay type: cell-based
Details: not given
Outline: as §1

Sequence of Melanin-concentrating hormone receptor 1 (Rattus norvegicus, UniProt P97639) (P97639 whole entry): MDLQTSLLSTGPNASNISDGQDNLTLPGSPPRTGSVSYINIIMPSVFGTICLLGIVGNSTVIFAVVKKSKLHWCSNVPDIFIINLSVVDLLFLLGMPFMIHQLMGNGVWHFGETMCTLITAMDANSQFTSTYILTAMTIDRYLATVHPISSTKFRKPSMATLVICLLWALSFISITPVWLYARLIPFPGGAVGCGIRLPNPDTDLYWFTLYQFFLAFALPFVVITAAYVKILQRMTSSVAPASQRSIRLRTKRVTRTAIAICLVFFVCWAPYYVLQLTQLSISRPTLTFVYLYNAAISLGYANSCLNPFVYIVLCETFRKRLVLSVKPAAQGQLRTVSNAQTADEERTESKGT

| SMILES | pIC50 |
| --- | --- |
| Cc1c(NC(=O)c2ccc(-c3ccc(F)cc3)cc2)ccc2cc(CN3CCCC3)cnc12 | 8.77 |

Test system: Rattus norvegicus
Test: Antiobesity activity in high-fat diet fed Fischer 344 rat DIO model assessed as inhibition of food intake at 1 mg/kg, po after 6 hrs
Assay type: functional
Details: Fischer 344, 6 h
Outline: (§2)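 Male F344/Jcl rats, 52 weeks old, fed high-fat diet from 5 weeks of age, housed singly and acclimated to oral water dosing; grouped by overnight food intake and body weight. Single oral dose at 15:00 as 0.5% methylcellulose suspension, 2 mL/kg, six rats per group; vehicle controls. Cumulative food intake at 6 and 17 h; percent inhibition versus control, mean ± SD.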

| SMILES | inhibition in vivo at 1 mg/kg [%] |
| --- | --- |
| Cc1c(NC(=O)c2ccc(-c3ccc(F)cc3)cc2)ccc2cc(CN3CCCC3)cnc12 | 18.8 |

Test system: Rattus norvegicus
Test: Antiobesity activity in high-fat diet fed Fischer 344 rat DIO model assessed as inhibition of food intake at 1 mg/kg, po after 17 hrs
Assay type: functional
Details: Fischer 344, 17 h
Outline: as §2

| SMILES | inhibition in vivo at 1 mg/kg [%] |
| --- | --- |
| Cc1c(NC(=O)c2ccc(-c3ccc(F)cc3)cc2)ccc2cc(CN3CCCC3)cnc12 | 15.5 |

Test system: Rattus norvegicus
Test: Antiobesity activity in high-fat diet fed Fischer 344 rat DIO model assessed as inhibition of food intake at 3 mg/kg, po after 6 hrs
Assay type: functional
Details: Fischer 344, 6 h
Outline: (§3)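 Male 52-week-old F344/Jcl rats on high-fat diet from 5 weeks of age, housed singly, grouped by overnight food intake and body weight. Oral dosing at 15:00 in 0.5% methylcellulose suspension, 2 mL/kg, against vehicle controls; six rats per group.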

| SMILES | inhibition in vivo at 3 mg/kg [%] |
| --- | --- |
| Cc1c(NC(=O)c2ccc(-c3ccc(F)cc3)cc2)ccc2cc(CN3CCCC3)cnc12 | 36.7 |

Test system: Rattus norvegicus
Test: Antiobesity activity in high-fat diet fed Fischer 344 rat DIO model assessed as inhibition of food intake at 3 mg/kg, po after 17 hrs
Assay type: functional
Details: Fischer 344, 17 h
Outline: as §3

| SMILES | inhibition in vivo at 3 mg/kg [%] |
| --- | --- |
| Cc1c(NC(=O)c2ccc(-c3ccc(F)cc3)cc2)ccc2cc(CN3CCCC3)cnc12 | 28.9 |

Test system: Rattus norvegicus
Test: Antiobesity activity in high-fat diet fed Fischer 344 rat DIO model assessed as inhibition of food intake at 10 mg/kg, po after 6 hrs
Assay type: functional
Details: Fischer 344, 6 h
Outline: as §3

| SMILES | inhibition in vivo at 10 mg/kg [%] |
| --- | --- |
| Cc1c(NC(=O)c2ccc(-c3ccc(F)cc3)cc2)ccc2cc(CN3CCCC3)cnc12 | 55.7 |

Test system: Rattus norvegicus
Test: Antiobesity activity in high-fat diet fed Fischer 344 rat DIO model assessed as inhibition of food intake at 10 mg/kg, po after 17 hrs
Assay type: functional
Details: Fischer 344, 17 h
Outline: as §3

| SMILES | inhibition in vivo at 10 mg/kg [%] |
| --- | --- |
| Cc1c(NC(=O)c2ccc(-c3ccc(F)cc3)cc2)ccc2cc(CN3CCCC3)cnc12 | 45.8 |

Test system: Rattus norvegicus
Test: Antiobesity activity in po dosed high-fat diet fed Fischer 344 rat DIO model assessed as inhibition of food intake after 17 hrs
Assay type: functional, organism-based
Details: not given
Outline: as §3

| SMILES | inhibition |
| --- | --- |
| Cc1c(NC(=O)c2ccc(-c3ccc(F)cc3)cc2)ccc2cc(CN3CCCC3)cnc12 | Dose-dependent effect |

Test system: not listed separately
Test: Cmax in Fischer 344 rat brain at 1 mg/kg, po
Assay type: ADME, organism-based
Design: dose 1 mg/kg, route oral
Details: not given

| SMILES | Cmax [ng/g] |
| --- | --- |
| Cc1c(NC(=O)c2ccc(-c3ccc(F)cc3)cc2)ccc2cc(CN3CCCC3)cnc12 | 610 |

Test system: not listed separately
Test: Tmax in Fischer 344 rat brain at 1 mg/kg, po
Assay type: ADME, organism-based
Design: dose 1 mg/kg, route oral
Details: not given

| SMILES | Tmax [h] |
| --- | --- |
| Cc1c(NC(=O)c2ccc(-c3ccc(F)cc3)cc2)ccc2cc(CN3CCCC3)cnc12 | 8 |

Test system: Brain
Test: AUC in Fischer 344 rat brain at 1 mg/kg, po
Assay type: ADME, organism-based
Design: dose 1 mg/kg, route oral
Details: in vivo

| SMILES | AUC [ng·h/g] |
| --- | --- |
| Cc1c(NC(=O)c2ccc(-c3ccc(F)cc3)cc2)ccc2cc(CN3CCCC3)cnc12 | 9343 |

Test system: Mus musculus
Test: Antiobesity activity in high-fat diet given wild type mouse assessed as inhibition of food intake at 3 mg/kg, po qd for 2 days
Assay type: functional
Details: 48 h
Outline: (§4)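 Male MCHR1-deficient mice and wild-type littermates, 34 weeks old, on high-fat diet from 5 weeks of age, housed singly. Grouped by food intake days −5 to −1 and day −1 body weight. Oral dosing at 16:00 on days 0 and 1 in 0.5% methylcellulose suspension, 10 mL/kg, against vehicle controls; six mice per group.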

| SMILES | inhibition in vivo at 3 mg/kg [%] |
| --- | --- |
| Cc1c(NC(=O)c2ccc(-c3ccc(F)cc3)cc2)ccc2cc(CN3CCCC3)cnc12 | 10.2 |

Test system: Mus musculus
Test: Antiobesity activity in high-fat diet given wild type mouse assessed as inhibition of food intake at 10 mg/kg, po qd for 2 days
Assay type: functional
Details: 48 h
Outline: as §4

| SMILES | inhibition in vivo at 10 mg/kg [%] |
| --- | --- |
| Cc1c(NC(=O)c2ccc(-c3ccc(F)cc3)cc2)ccc2cc(CN3CCCC3)cnc12 | 13.2 |

Test system: Mus musculus
Test: Antiobesity activity in MCHR1-deficient mouse assessed as inhibition of food intake at 3 mg/kg, po qd for 2 days
Assay type: functional
Details: 48 h
Outline: as §4

| SMILES | inhibition in vivo at 3 mg/kg [%] |
| --- | --- |
| Cc1c(NC(=O)c2ccc(-c3ccc(F)cc3)cc2)ccc2cc(CN3CCCC3)cnc12 | 4.1 |

Test system: Mus musculus
Test: Antiobesity activity in MCHR1-deficient mouse assessed as inhibition of food intake at 10 mg/kg, po qd for 2 days
Assay type: functional
Details: 48 h
Outline: as §4

| SMILES | inhibition in vivo at 10 mg/kg [%] |
| --- | --- |
| Cc1c(NC(=O)c2ccc(-c3ccc(F)cc3)cc2)ccc2cc(CN3CCCC3)cnc12 | 5.7 |

Source: ChEMBL document CHEMBL2029237, “Melanin-concentrating hormone receptor 1 antagonists. Synthesis and structure-activity relationships of novel 3-(aminomethyl)quinolines” (J Med Chem, 2012)
